Assay results pooled from the literature.
Lines come from different studies, so protocols differ.
Cell line: DU-145
Read-out: cell growth or viability

| Compound | technique | time | GI50 |
| --- | --- | --- | --- |
| COc1ccc(C(=O)/C=C/c2cccc(Cl)c2Cl)cc1S(N)(=O)=O | SRB | 48 h | 2900 nM |
| COc1cccc(Oc2ccccc2NC(=O)CNC(=O)c2cccc3ccccc23)c1 | SRB | 48 h | 708 nM |
| COc1ccc(C(=O)/C=C/c2cc3c(cc2Br)OCO3)cc1S(N)(=O)=O | SRB | 48 h | 3700 nM |
| COc1cc2c(cc1O)CCN(Cc1cc(Br)c(OC)c(OC)c1)C2 | WST-1 | 96 h | 300 nM |
| COc1ccc(C(=O)/C=C/c2cccnc2)cc1S(N)(=O)=O | SRB | 48 h | 11200 nM |
| CCOc1c(OC)cc(CN2CCc3cc(O)c(OC)cc3C2)cc1OC | WST-1 | 96 h | 300 nM |
| Cc1cc(C)n(C(=S)[S][Au][PH](CCCCCC[PH]([Au][S]C(=S)n2nc(C)cc2C)(c2ccccc2)c2ccccc2)(c2ccccc2)c2ccccc2)n1 |  |  | 633 nM |
| COc1cccc(S(=O)(=O)N2CCc3cc(OS(N)(=O)=O)c(OC)cc3C2)c1 | WST-1 | 96 h | 56700 nM |
| COc1cc2c(cc1O)CCN(Cc1cc(Cl)c(OC)c(OC)c1)C2 | WST-1 | 96 h | 900 nM |
| COc1ccccc1/C=C/C(=O)c1ccc(OC)c(S(N)(=O)=O)c1 | SRB | 48 h | 3200 nM |
| COc1ccc(OC)c(CN2CCc3cc(OS(N)(=O)=O)c(OC)cc3C2)c1 | WST-1 | 96 h | 2610 nM |
| COc1ccc(C(=O)/C=C/c2cccc3ccccc23)cc1S(N)(=O)=O | SRB | 48 h | 2800 nM |
| COc1cc2c(cc1OS(N)(=O)=O)CCN(Cc1ccc(OC)c(OC)c1OC)C2 | WST-1 | 96 h | 17000 nM |
| COc1ccc(-c2ccc(-c3ccc(C(=N)N)nc3)s2)cc1 |  |  | 1770 nM |
| COc1cc2c(cc1O)CCN(Cc1cc(OC)c(OC)c(OC)c1)C2 | WST-1 | 96 h | 650 nM |
| CCc1cc(CN2CCc3cc(OS(N)(=O)=O)c(OC)cc3C2)cc(CC)c1CC | WST-1 | 96 h | 1800 nM |
| COc1cc2c(cc1O)CCN(Cc1ccc(OC)c(OC)c1OC)C2 | WST-1 | 96 h | > 100000 nM |
| COc1ccc(C(=O)/C=C/c2ccc3ccccc3c2)cc1S(N)(=O)=O | SRB | 48 h | 3300 nM |
| CC(=O)O[C@H]1C(=O)[C@@]2(C)[C@H]([C@H](OC(=O)c3ccccc3)[C@]3(O)C[C@H](OC(=O)[C@H](O)[C@@H](NC(=O)c4ccccc4)c4ccccc4)C(C)=C1C3(C)C)[C@]1(OC(C)=O)CO[C@@H]1C[C@@H]2O | WST-1 | 96 h | 4 nM |
